Active and inactive are the calls of the source. No cut-off for these calls is given here.
Columns and labels:
[1] = Selectivity index, ratio of IC50 for human ARPE19 cells to IC50 for cisplatin-sensitive human A2780 cells; type: toxicity; details: ARPE19 cells versus cisplatin-sensitive A2780 cells, read-out: Ratio IC50
[2] = (§1) Antiproliferative activity against cisplatin-resistant human A2780/CP70 cells measured after 96 hrs by MTT assay; type: functional; details: A2780/CP70, 96 h
Procedure, shortened: (§2)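 Cells kept in DMEM or RPMI 1640 with 10% FBS and 5% penicillin-streptomycin at 37 °C, 5% CO2, seeded at 1 x 10⁴ cells/mL and left 24 h to adhere. Compounds or vehicle added over a concentration range for 96 h, then MTT 4 h; formazan dissolved in DMSO, absorbance read at 540 nm relative to control. IC50 given as mean ± SD of three independent experiments in duplicate.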

A2780 = assay: Antiproliferative activity against cisplatin-sensitive human A2780 cells measured after 96 hrs by MTT assay; type: functional, cell-based; details: for IC50: A2780, 96 h; procedure, shortened: as §2
[3] = Selectivity index, ratio of IC50 for human ARPE19 cells to IC50 for cisplatin-resistant human A2780/CP70 cells; type: toxicity; details: ARPE19 cells versus cisplatin-resistant A2780/CP70 cells, read-out: Ratio IC50
ARPE-19 = assay: Cytotoxicity against human ARPE19 cells measured after 96 hrs by MTT assay; type: cell-based; details: ARPE-19, 96 h; procedure, shortened: as §2
Homo sapiens = organism: Homo sapiens; assay: as §1; type: functional; procedure, shortened: as §2

Row | SMILES | IC50 (A2780) [nM] | selectivity ratio [1] | IC50 [2] [nM] | selectivity ratio [3] | IC50 (ARPE-19) [nM] | Activity (Homo sapiens) | Activity (A2780)
1 | CC1=C(CO[Si](C)(C)c2ccccc2)C(=O)O[C@@H]([C@@H](C)[C@H]2CC[C@H]3[C@@H]4C[C@H]5O[C@]56[C@@H](O[Si](C)(C)c5ccccc5)C=CC(=O)[C@]6(C)[C@H]4CC[C@]23C)C1 | 2.9 | 107 | 29 | 10.7 | 309 |  | 
2 | CC1=C(CO[Si](C)(C)C(C)C)C(=O)O[C@@H]([C@@H](C)[C@H]2CC[C@H]3[C@@H]4C[C@H]5O[C@]56[C@@H](O)[C@@H](n5ccnc5)CC(=O)[C@]6(C)[C@H]4CC[C@]23C)C1 | 20 | 2.6 | 19 | 2.7 | 52 |  | 
3 | CCC[Si](CCC)(CCC)OCC1=C(C)C[C@H]([C@@H](C)[C@H]2CC[C@H]3[C@@H]4C[C@H]5O[C@]56[C@@H](O)C=CC(=O)[C@]6(C)[C@H]4CC[C@]23C)OC1=O | 32 | 0.9 | 3.6 | 8.3 | 30 |  | 
4 | CC1=C(CO[Si](C(C)C)(C(C)C)C(C)C)C(=O)O[C@@H]([C@@H](C)[C@H]2CC[C@H]3[C@@H]4C[C@H]5O[C@]56[C@@H](O)C=CC(=O)[C@]6(C)[C@H]4CC[C@]23C)C1 | 30 | 2.1 | 62 | 1 | 62 |  | 
5 | CCCCCCCC[Si](C)(C)OCC1=C(C)C[C@H]([C@@H](C)[C@H]2CC[C@H]3[C@@H]4C[C@H]5O[C@]56[C@@H](O)C=CC(=O)[C@]6(C)[C@H]4CC[C@]23C)OC1=O | 10 | 3.2 | 33 | 1 | 32 |  | 
6 | CCC[Si](CCC)(CCC)OCC1=C(C)C[C@H]([C@@H](C)[C@H]2CC[C@H]3[C@@H]4C[C@H]5O[C@]56[C@@H](O[Si](CCC)(CCC)CCC)C=CC(=O)[C@]6(C)[C@H]4CC[C@]23C)OC1=O |  |  |  |  |  | inactive | inactive
7 | CC1=C(CO)C(=O)O[C@@H]([C@@H](C)[C@H]2CC[C@H]3[C@@H]4C[C@H]5O[C@]56C(=O)C=CC(=O)[C@]6(C)[C@H]4CC[C@]23C)C1 | 7.3 | 4.3 | < 1 | > 32 | 32 |  | 
8 | CC1=C(CO[Si](C)(c2ccccc2)c2ccccc2)C(=O)O[C@@H]([C@@H](C)[C@H]2CC[C@H]3[C@@H]4C[C@H]5O[C@]56[C@@H](O)C=CC(=O)[C@]6(C)[C@H]4CC[C@]23C)C1 | 22 | 3.2 | 28.3 | 2.5 | 70 |  | 
9 | CC1=C(CO[Si](C)(c2ccccc2)c2ccccc2)C(=O)O[C@@H]([C@@H](C)[C@H]2CC[C@H]3[C@@H]4C[C@H]5O[C@]56C(O[Si](C)(c5ccccc5)c5ccccc5)C=CC(=O)[C@]6(C)[C@H]4CC[C@]23C)C1 (stereo partly specified) |  |  |  |  |  | inactive | 
10 | CCCCCC[Si](CCCCCC)(CCCCCC)OCC1=C(C)C[C@H]([C@@H](C)[C@H]2CC[C@H]3[C@@H]4C[C@H]5O[C@]56[C@@H](O)C=CC(=O)[C@]6(C)[C@H]4CC[C@]23C)OC1=O |  |  |  |  |  | inactive | inactive
11 | CCCC[Si](CCCC)(CCCC)OCC1=C(C)C[C@H]([C@@H](C)[C@H]2CC[C@H]3[C@@H]4C[C@H]5O[C@]56[C@@H](O)C=CC(=O)[C@]6(C)[C@H]4CC[C@]23C)OC1=O | 27 | 9.6 | 22 | 11.8 | 260 |  | 
12 | CCCCCCCC[Si](C)(C)OCC1=C(C)C[C@H]([C@@H](C)[C@H]2CC[C@H]3[C@@H]4C[C@H]5O[C@]56[C@@H](O[Si](C)(C)CCCCCCCC)C=CC(=O)[C@]6(C)[C@H]4CC[C@]23C)OC1=O | 1.5 | 212 | 24.9 | 12.8 | 318 |  | 
13 | CC1=C(CO[Si](c2ccccc2)(c2ccccc2)C(C)(C)C)C(=O)O[C@@H]([C@@H](C)[C@H]2CC[C@H]3[C@@H]4C[C@H]5O[C@]56[C@@H](O)C=CC(=O)[C@]6(C)[C@H]4CC[C@]23C)C1 | 46 | 49.9 | 29 | 79.1 | 2300 |  | 

More lines, main results first:

Row | IC50 (A2780) [nM] | SMILES | selectivity ratio [1] | IC50 [2] [nM] | selectivity ratio [3] | IC50 (ARPE-19) [nM] | Activity (Homo sapiens) | Activity (A2780)
14 | 35 | CC[Si](CC)(CC)OCC1=C(C)C[C@H]([C@@H](C)[C@H]2CC[C@H]3[C@@H]4C[C@H]5O[C@]56C(=O)C=CC(=O)[C@]6(C)[C@H]4CC[C@]23C)OC1=O | 53.5 | 20 | 93.5 | 1870 |  | 
15 | 27 | C=C[Si](C)(C)OCC1=C(C)C[C@H]([C@@H](C)[C@H]2CC[C@H]3[C@@H]4C[C@H]5O[C@]56[C@@H](O)C=CC(=O)[C@]6(C)[C@H]4CC[C@]23C)OC1=O | 3.2 | 31 | 2.8 | 86 |  | 
16 | 35 | CC1=C(CO[Si](C(C)C)(C(C)C)C(C)C)C(=O)O[C@@H]([C@@H](C)[C@H]2CC[C@H]3[C@@H]4C[C@H]5O[C@]56C(=O)C=CC(=O)[C@]6(C)[C@H]4CC[C@]23C)C1 | 1.1 | 35 | 1.1 | 37.5 |  | 
17 | 34 | CC1=C(CO[Si](C)(C)C(C)C)C(=O)O[C@@H]([C@@H](C)[C@H]2CC[C@H]3[C@@H]4C[C@H]5O[C@]56[C@@H](O)C=CC(=O)[C@]6(C)[C@H]4CC[C@]23C)C1 | 191 | 35 | 186 | 6500 |  | 
18 | > 100 | CC[Si](CC)(CC)OCC1=C(C)C[C@H]([C@@H](C)[C@H]2CC[C@H]3[C@@H]4C[C@H]5O[C@]56[C@@H](O)C=CC(=O)[C@]6(C)[C@H]4CC[C@]23C)OC1=O |  | 12.8 | 2.3 | 30 |  | 
19 | 33 | C=C[Si](C)(C)OCC1=C(C)C[C@H]([C@@H](C)[C@H]2CC[C@H]3[C@@H]4C[C@H]5O[C@]56[C@@H](O[Si](C)(C)C=C)C=CC(=O)[C@]6(C)[C@H]4CC[C@]23C)OC1=O | 2.8 | 27.5 | 3.4 | 92 |  | 
20 | 53 | CCCC[Si](CCCC)(CCCC)OCC1=C(C)C[C@H]([C@@H](C)[C@H]2CC[C@H]3[C@@H]4C[C@H]5O[C@]56C(=O)C=CC(=O)[C@]6(C)[C@H]4CC[C@]23C)OC1=O | 11.6 | > 100 |  | 617 |  | 
21 | 35 | CC1=C(CO[Si](C)(c2ccccc2)c2ccccc2)C(=O)O[C@@H]([C@@H](C)[C@H]2CC[C@H]3[C@@H]4C[C@H]5O[C@]56C(=O)C=CC(=O)[C@]6(C)[C@H]4CC[C@]23C)C1 | 58.6 | > 100 |  | 2050 |  | 
22 | 43 | CC1=C(CO[Si](C)(C)C(C)C)C(=O)O[C@@H]([C@@H](C)[C@H]2CC[C@H]3[C@@H]4C[C@H]5O[C@]56C(=O)C=CC(=O)[C@]6(C)[C@H]4CC[C@]23C)C1 | 49.8 | 34 | 62.9 | 2140 |  | 
23 | 34 | CC1=C(CO)C(=O)O[C@@H]([C@@H](C)[C@H]2CC[C@H]3[C@@H]4C[C@H]5O[C@]56[C@@H](O[Si](C)(C)C(C)C)C=CC(=O)[C@]6(C)[C@H]4CC[C@]23C)C1 | 9.1 | 23 | 13.5 | 310 |  | 
24 | 32.7 | CC1=C(CO)C(=O)O[C@@H]([C@@H](C)[C@H]2CC[C@H]3[C@@H]4C[C@H]5O[C@]56[C@@H](O)C=CC(=O)[C@]6(C)[C@H]4CC[C@]23C)C1 [WITHAFERIN A] | 1.1 | 32 | 1.2 | 37 |  | 
25 | 41 | CC1=C(CO[Si](C)(C)C)C(=O)O[C@@H]([C@@H](C)[C@H]2CC[C@H]3[C@@H]4C[C@H]5O[C@]56C(=O)C=CC(=O)[C@]6(C)[C@H]4CC[C@]23C)C1 | 20 | 68.8 | 11.9 | 820 |  | 
26 | 59 | CC1=C(CO[Si](C)(C)c2ccccc2)C(=O)O[C@@H]([C@@H](C)[C@H]2CC[C@H]3[C@@H]4C[C@H]5O[C@]56C(=O)C=CC(=O)[C@]6(C)[C@H]4CC[C@]23C)C1 | 39.1 | > 100 |  | 2300 |  | 
27 | 69 | CCC[Si](CCC)(CCC)OCC1=C(C)C[C@H]([C@@H](C)[C@H]2CC[C@H]3[C@@H]4C[C@H]5O[C@]56C(=O)C=CC(=O)[C@]6(C)[C@H]4CC[C@]23C)OC1=O | 25.2 | 21 | 82.9 | 1740 |  | 

— ChEMBL document CHEMBL4350962, “Expanding the Chemical Space of Withaferin A by Incorporating Silicon To Improve Its Clinical Potential on Human Ovarian Carcinoma Cells” (J Med Chem, 2019)
